Source: ChEMBL document CHEMBL2057104, “Identification of myricetin and scutellarein as novel chemical inhibitors of the SARS coronavirus helicase, nsP13” (Bioorg Med Chem Lett, 2012)
The source made the active and inactive calls.

What was measured:
Hepacivirus hominis [1] = test: Inhibition of HCV NS3 helicase overexpressed in Escherichia coli BL21(DE3) assessed as inhibition of DNA unwinding activity at 10 uM by FRET assay
Hepacivirus hominis [2] = test: Inhibition of HCV NS3 helicase ATP hydrolysis activity overexpressed in Escherichia coli BL21(DE3) assessed as inhibition of inorganic phosphate release by AM/MG-based colometric analysis in the presence of M13 ssDNA
[3] = test system: Severe acute respiratory syndrome-related coronavirus; test: Inhibition of SARS coronavirus nsP13 helicase activity expressed in Escherichia coli Rosetta assessed inhibition of DNA unwinding activity at 10 uM by FRET assay
In short: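 FRET dsDNA-unwinding assay using fluorescein/TAMRA-labelled duplex. When nsP13 unwinds the duplex, fluorescein emission is unquenched. Compound was added to the unwinding reaction at 10 µM, and fluorescence was read at 535 nm.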

Measured: inhibition

CC1(C)CC[C@]2(C(=O)O)CC[C@]3(C)C(=CC[C@@H]4[C@@]5(C)CC[C@H](O)C(C)(C)[C@@H]5CC[C@]43C)[C@@H]2C1
inactive: all assays above

CC(C)=CCOc1c2occc2cc2ccc(=O)oc12
inactive: all assays above

COc1ccc(-c2cc(=O)c3c(O)cc(O[C@H]4O[C@@H](CO)[C@H](O)[C@@H](O)[C@@H]4O)cc3o2)cc1O
inactive: all assays above

CC[C@H](/C=C/[C@@H](C)[C@H]1CC[C@H]2[C@@H]3CC=C4C[C@@H](O)CC[C@]4(C)[C@H]3CC[C@]12C)C(C)C
inactive: all assays above

O=C1C[C@@H](c2ccc(O)cc2)Oc2cc(O)cc(O)c21
inactive: all assays above

COc1c2c(cc3oc(C)cc(=O)c13)OC(C(C)(C)O[C@H]1O[C@@H](CO)[C@H](O)[C@@H](O)[C@@H]1O)C2 (some centres not stated)
inactive: all assays above

COc1ccc(/C=C/C(=O)O[C@H]2[C@@H]3C=CO[C@@H](O[C@@H]4O[C@H](CO)[C@@H](O)[C@H](O)[C@H]4O)[C@@H]3[C@@]3(CO)O[C@@H]23)cc1O
inactive: all assays above

C=CCc1cc(OC)c(O)c(OC)c1
inactive: all assays above

O=c1c(-c2ccc(O[C@@H]3O[C@H](CO)[C@@H](O)[C@H](O)[C@H]3O)cc2)coc2cc(O)cc(O)c12
inactive: all assays above

COc1ccc(-c2oc3c(CC=C(C)C)c(O)cc(O)c3c(=O)c2O)cc1
inactive: all assays above

COc1cc(/C=C/C(=O)CC(=O)/C=C/c2ccc(O)c(OC)c2)ccc1O
inactive: all assays above

O=c1cc(-c2ccccc2)oc2cc(O)cc(O)c12
inactive: all assays above

COc1c2c(cc3oc(CO[C@@H]4O[C@H](CO)[C@@H](O)[C@H](O)[C@H]4O)cc(=O)c13)O[C@H](C(C)(C)O)C2
inactive: all assays above

O=C(O[C@H]1[C@@H]2C=CO[C@@H](O[C@@H]3O[C@H](CO)[C@@H](O)[C@H](O)[C@H]3O)[C@@H]2[C@@]2(CO)O[C@@H]12)c1ccc(O)c(O)c1
inactive: all assays above

CCCCCCCCCCCCC/C=C1/C(=O)O[C@H](C)[C@@H]1O
inactive: all assays above

CC(C)=CCC[C@](C)(O[C@@H]1O[C@H](CO[C@@H]2O[C@H](CO)[C@@H](O)[C@H](O)[C@H]2O)[C@@H](O)[C@H](O)[C@H]1O)[C@H]1CC[C@]2(C)[C@@H]1[C@H](O)C[C@@H]1[C@@]3(C)CC[C@H](O[C@@H]4O[C@H](CO)[C@@H](O)[C@H](O)[C@H]4O[C@@H]4O[C@H](CO)[C@@H](O)[C@H](O)[C@H]4O)C(C)(C)[C@@H]3CC[C@]12C
inactive: all assays above

O=C(O)c1cc(O)c(O)c(O)c1
inactive: all assays above

O=C(/C=C/c1ccccc1)NCCCCNC(=O)Cc1ccc(O)cc1
inactive: all assays above

O=c1c(O[C@@H]2O[C@H](CO)[C@H](O)[C@H](O)[C@H]2O)c(-c2ccc(O)c(O)c2)oc2cc(O)cc(O)c12
inactive: all assays above

C/C=C(/C)C(=O)O[C@H]1Cc2c(cc3oc(CO)cc(=O)c3c2O)OC1(C)C
inactive: all assays above

COc1c2c(cc3oc(C)cc(=O)c13)OC(C(C)(C)O)C2 (configuration not stated)
inactive: all assays above

C=C[C@]1(C)CC[C@@]2(C)C3=CCC[C@](C)(CO)[C@@H]3CC[C@@H]2C1
inactive: all assays above

Cc1cc(=O)c2c(O)c3c(cc2o1)OC(C)(C)[C@@H](O)C3
inactive: all assays above

Cc1cc(=O)c2c(O)c3c(cc2o1)OC(C)(C)[C@@H](O[C@H]1O[C@@H](CO)[C@H](O)[C@@H](O)[C@@H]1O)C3
inactive: all assays above

O=c1c(O)c(-c2ccc(O)cc2)oc2cc(O)cc(O)c12
inactive: all assays above

C[C@H]1C(=O)CC[C@@H]2[C@]1(C)CC[C@H]1[C@@]2(C)CC[C@@]2(C)[C@@H]3CC(C)(C)CC[C@]3(C)CC[C@]12C
inactive: all assays above

O=C(/C=C/c1ccc(O)cc1)c1ccc(O)cc1O
inactive: all assays above

C=C(C)[C@@H]1CC[C@]2(C(=O)O)CC[C@]3(C)[C@H](CC[C@@H]4[C@@]5(C)CC[C@H](O)C(C)(C)[C@@H]5CC[C@]43C)[C@@H]12
inactive: all assays above

C[C@@H]1O[C@@H](O[C@H]2[C@H](Oc3cc(O)c4c(c3)O[C@H](c3ccc(O)cc3)CC4=O)O[C@H](CO)[C@@H](O)[C@@H]2O)[C@H](O)[C@H](O)[C@H]1O
inactive: all assays above

CC(C)=CCc1c(O)cc2oc3cc(O)c(O)c(CC=C(C)C)c3c(=O)c2c1O
inactive: all assays above

COc1ccc(C(=O)O[C@H]2[C@@H]3C=CO[C@@H](O[C@@H]4O[C@H](CO)[C@@H](O)[C@H](O)[C@H]4O)[C@@H]3[C@@]3(CO)O[C@@H]23)cc1O
inactive: all assays above

C=C(C)[C@@H](C)CC[C@@H](C)[C@H]1CC[C@@]2(C)[C@@H]3CC[C@H]4C(C)(C)C(=O)CC[C@]4(C)C3=CC[C@]12C
inactive: all assays above

COc1ccc(C(=O)O[C@H]2[C@@H]3C=CO[C@@H](O[C@@H]4O[C@H](CO)[C@@H](O)[C@H](O)[C@H]4O)[C@@H]3[C@@]3(CO)O[C@@H]23)cc1OC
inactive: all assays above

O=C(/C=C/c1ccccc1)NCCCCNC(=O)c1ccccc1
inactive: all assays above

C=C(C)C(C)(C)CC[C@@H](C)[C@H]1CC[C@@]2(C)[C@@H]3CC[C@H]4C(C)(C)C(=O)CC[C@]4(C)C3=CC[C@]12C
inactive: all assays above

O=c1c(O[C@@H]2O[C@H](CO)[C@@H](O)[C@H](O)[C@H]2O)c(-c2ccc(O)c(O)c2)oc2cc(O)cc(O)c12
inactive: all assays above

C=C1CC[C@@H]2[C@](C)(CCC[C@]2(C)C(=O)O)[C@H]1CCc1ccoc1
inactive: all assays above

CC[C@H](CC[C@@H](C)[C@H]1CC[C@H]2[C@@H]3CC=C4C[C@@H](O)CC[C@]4(C)[C@H]3CC[C@]12C)C(C)C
inactive: all assays above

C[C@H]1[C@H](C)CC[C@]2(C)CC[C@]3(C)C(=CC[C@@H]4[C@@]5(C)CC[C@H](O)C(C)(C)[C@@H]5CC[C@]43C)[C@H]12
inactive: all assays above
